Test [1] has as its system NF-κB p65 and MAPK p38 phosphorylation in Tlr4-/- BMDMs. In words: Immunoblot of p65 and p38 phosphorylation in Tlr4-/- BMDMs. The format is cell-based, mouse. To be noted: GM 5 mM. In outline: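 Bone-marrow macrophages from WT or Tlr4-/- C57BL/6J mice were stimulated directly with 5 mM test compound or 500 ng/mL LPS. Cells were lysed in Tris/SDS/Triton buffer with protease and phosphatase inhibitors plus 10 mM DTT and boiled, then run on SDS-PAGE and transferred to PVDF. Blots were probed with rabbit antibodies to total or phospho-p65, total or phospho-p38 and GAPDH (1:1000, 4 °C overnight), then HRP anti-rabbit (1:5000).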
On the technique in general: Immunoblotting shows a protein as a band on a membrane.

A further test deals with Tlr4-/- BMDMs. In words: Cytokine secretion by Tlr4-/- BMDMs. The format is cell-based, mouse. Particulars: ELISA, 24 h; GM 4 mM, MDP 0.4 mM, LPS 100 ng/mL, CpG 100 nM. Put shortly:
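Murine BMDMs were differentiated 6 days in complete medium with 20 ng/mL GM-CSF or 10% L929 supernatant, then switched to serum-free IMDM and stimulated 24 h. Mouse TNF-α and IL-6 in culture supernatants were quantified by sandwich ELISA. Samples were prediluted in 1% BSA in PBS, pH 7.4, where needed.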
For orientation: An ELISA detects its analyte on a solid surface through an enzyme-linked reagent.

For the next test, the target named is mTLR4/mMD2 (wt / F126A) (Mus musculus, UniProt Q9JHF9+Q9QUK6, F126A). Nature of the test: NF-κB SEAP in HEK-Blue Null1, mTLR4 wt / mMD2 F126A. The format is cell-based. Particulars: GM 0.4, 0.2 mM; LPS 100 ng/mL; 24 h. In outline: (§1)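 Point mutants of mTLR4 or mMD2 were made by site-directed mutagenesis. HEK-Blue Null1 cells were co-transfected by lipofection for 16 h with 500 ng total of mTLR4 and Myc-tagged mMD2 plasmids (1:1); mock wells received lipofection reagent only. After a medium change the next day, cells were treated for 24 h. NF-κB SEAP was measured and normalised to water-treated samples; data are mean ± s.e.m., n = 3.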
mTLR4/mMD2 (wt / F126A), sequence (Q9QUK6 26-835): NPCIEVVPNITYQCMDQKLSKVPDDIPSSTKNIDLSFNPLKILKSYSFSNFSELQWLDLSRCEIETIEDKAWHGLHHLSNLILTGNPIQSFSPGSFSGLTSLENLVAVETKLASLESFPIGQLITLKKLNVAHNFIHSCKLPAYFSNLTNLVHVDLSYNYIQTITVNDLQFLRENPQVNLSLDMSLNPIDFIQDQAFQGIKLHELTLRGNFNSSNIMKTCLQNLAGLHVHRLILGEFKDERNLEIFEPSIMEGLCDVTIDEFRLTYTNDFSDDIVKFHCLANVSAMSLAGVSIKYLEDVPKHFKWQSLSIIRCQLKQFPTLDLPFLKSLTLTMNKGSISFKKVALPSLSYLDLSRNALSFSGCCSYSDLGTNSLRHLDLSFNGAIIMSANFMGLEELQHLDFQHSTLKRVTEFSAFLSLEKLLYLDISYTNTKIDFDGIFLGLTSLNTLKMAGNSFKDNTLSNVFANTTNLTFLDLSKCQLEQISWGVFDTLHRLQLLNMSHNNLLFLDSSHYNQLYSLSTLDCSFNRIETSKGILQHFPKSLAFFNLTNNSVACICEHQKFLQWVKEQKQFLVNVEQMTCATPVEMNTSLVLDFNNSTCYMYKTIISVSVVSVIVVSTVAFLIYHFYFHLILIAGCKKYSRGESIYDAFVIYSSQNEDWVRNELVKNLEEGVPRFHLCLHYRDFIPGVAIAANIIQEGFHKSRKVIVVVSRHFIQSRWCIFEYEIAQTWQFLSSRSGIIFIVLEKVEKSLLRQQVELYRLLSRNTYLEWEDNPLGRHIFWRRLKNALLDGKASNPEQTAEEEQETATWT
mTLR4/mMD2 (wt / F126A), sequence (Q9JHF9 19-160 F126A): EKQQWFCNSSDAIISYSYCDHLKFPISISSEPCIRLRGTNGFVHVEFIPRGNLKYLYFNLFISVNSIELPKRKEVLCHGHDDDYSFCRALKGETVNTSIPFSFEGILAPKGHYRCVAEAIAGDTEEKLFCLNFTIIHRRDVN

The target of the next test is mTLR4/mMD2 (Q339A / wt) (Mus musculus, UniProt Q9JHF9+Q9QUK6, Q339A). Nature of the test: NF-κB SEAP in HEK-Blue Null1, mTLR4 Q339A / mMD2 wt. The format is cell-based. Particulars: GM 0.4, 0.2 mM, 24 h. In outline:
as §1

In another test the target is mTLR4/mMD2 (K263A / wt) (Mus musculus, UniProt Q9JHF9+Q9QUK6, K263A). Nature of the test: NF-κB SEAP in HEK-Blue Null1, mTLR4 K263A / mMD2 wt. Type of test: cell-based. Particulars: GM 0.4, 0.2 mM, 24 h. In outline: as §1
mTLR4/mMD2 (K263A / wt), sequence (Q9QUK6 26-835 K263A): as the sequence (Q9QUK6 26-835) above, with K238A counted along it
mTLR4/mMD2 (K263A / wt), sequence (Q9JHF9 19-160): as the sequence (Q9JHF9 19-160 F126A) above, with A108F counted along it
The test system of another test is THP-1 cells. In words: Cytokine expression in THP-1 monocytes. Type of test: cell-based, human. To be noted: GM 2-8 mM. Put shortly:
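THP-1 cells were kept in RPMI 1640 with 10% heat-inactivated FBS. They were seeded at 100,000 cells/well in half-serum medium and stimulated immediately, with MDP 0.4 mM as control. Total RNA was extracted and cytokine transcripts were measured by RT-qPCR; n = 4.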

Test [2] relates to IRF signaling in RAW-Dual WT cells. In words: RAW-Dual WT IRF reporter. Type of test: cell-based, mouse. To be noted: 24 h.
Test [3] deals with WT BMDMs. In words: Cytokine secretion by WT BMDMs. Type of test: cell-based, mouse. To be noted: GM 4 mM, PB-resin, 24 h. Put shortly:
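Bone-marrow macrophages were derived from female C57BL/6J mice (GM-CSF or L929 supernatant, 6 days) and moved to serum-free IMDM. They were given 4 mM test compound or 100 ng/mL LPS for 24 h, each either untreated or first neutralised with polymyxin B resin. Supernatants were cleared at 16,000 × g and TNF-α was measured by sandwich ELISA, with samples prediluted in 1% BSA/PBS when needed.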

Another test concerns the target NOD1 (Homo sapiens, UniProt Q9Y239). Nature of the test: HEK-Blue NOD1 SEAP reporter assay. The format is cell-based. To be noted: GM, M 20 μM; 18 h. In outline:
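HEK-Blue hNod1 or hNod2 cells were seeded at 50,000 cells/well in DMEM/10% FBS without selection antibiotics and stimulated at once for 18 h (n = 3). Supernatant was mixed 1:4 with Quanti-Blue and incubated 6 h at 37 °C, and absorbance was read at 620 nm. Values were blanked against water-treated wells, and the respective parental Null cell readouts were subtracted.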

For a further test, the target named is mTLR4/mMD2 (wt / F119A) (Mus musculus, UniProt Q9JHF9+Q9QUK6, F119A). In words: NF-κB SEAP in HEK-Blue Null1, mTLR4 wt / mMD2 F119A. Type of test: cell-based. Particulars: GM 0.4, 0.2 mM, 24 h. Put shortly:
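Site-directed mTLR4 or mMD2 variants were made by mutagenesis. HEK-Blue Null1 cells were co-transfected 16 h with 500 ng mTLR4 and mMD2-Myc plasmids (1:1) by lipofection; mock cells got water/Lipofectamine. After a medium change, cells were treated 24 h. Supernatant SEAP was measured with Quanti-Blue (37 °C, 6 h, A620), normalized to H2O-treated cells; mean ± s.e.m., n = 3.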

For test [4], the system named is WT BMDMs. Nature of the test: RNAseq of WT BMDMs. The format is cell-based, mouse. Particulars: GM 8 mM, 24 h, n = 3. In outline: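 BMDMs were differentiated 6 days from mouse bone marrow with GM-CSF or L929 supernatant at 800,000 cells/well, switched to serum-free IMDM and stimulated 24 h; MDP 0.4 mM was run alongside. Total RNA was extracted for RNAseq. Differentially expressed genes were called at p < 0.01 and logFC > 1 and plotted as mean heatmaps; n = 3.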

The target in test [5] is recombinant mTLR4 protein (Mus musculus, UniProt Q9QUK6). In words: mTLR4 pulldown by immobilized GM-agarose beads. Type of test: binding. Particulars: pre-incubation of mTLR4 with excess GM. Put shortly: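 An azide-tagged test-compound probe (2.5 mM) was clicked onto alkyne agarose beads (1.2 mM ascorbate, 0.5 mM CuSO4, 0.5 mM THPTA, 4 °C, 3 h); control beads lacked probe. Beads were incubated overnight at 4 °C in water with recombinant mouse TLR4(26-638)-His6 (100 or 50 ng), optionally pre-incubated with free competitor. Flow-through, wash and boiled eluate were analysed by Coomassie-stained SDS-PAGE.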
recombinant mTLR4 protein, sequence (Q9QUK6 26-638): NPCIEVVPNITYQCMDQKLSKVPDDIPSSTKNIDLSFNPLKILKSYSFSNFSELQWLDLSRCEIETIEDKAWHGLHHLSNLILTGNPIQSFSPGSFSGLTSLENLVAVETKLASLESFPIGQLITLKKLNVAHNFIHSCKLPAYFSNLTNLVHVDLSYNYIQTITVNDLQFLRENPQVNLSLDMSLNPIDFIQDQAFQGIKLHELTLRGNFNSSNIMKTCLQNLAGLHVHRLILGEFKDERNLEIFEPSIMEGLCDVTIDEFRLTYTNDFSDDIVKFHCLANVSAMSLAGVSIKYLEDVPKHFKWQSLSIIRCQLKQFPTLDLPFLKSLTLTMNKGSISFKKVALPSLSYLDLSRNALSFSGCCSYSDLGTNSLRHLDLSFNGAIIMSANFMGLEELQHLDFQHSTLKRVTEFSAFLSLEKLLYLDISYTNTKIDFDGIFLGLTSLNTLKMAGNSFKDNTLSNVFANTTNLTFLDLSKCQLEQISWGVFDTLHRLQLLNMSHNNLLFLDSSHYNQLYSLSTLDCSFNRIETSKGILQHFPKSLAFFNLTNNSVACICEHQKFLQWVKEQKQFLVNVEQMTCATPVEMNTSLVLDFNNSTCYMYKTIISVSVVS

In test [6] the test system is NF-κB signaling in RAW-Dual Tlr4-/- cells. Nature of the test: RAW-Dual Tlr4-/- NF-κB reporter. Type of test: cell-based, mouse. To be noted: 24 h. Put shortly:
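RAW-Dual cells (WT or Tlr4-/-) were seeded at 100,000 cells/well in complete DMEM without selection antibiotics, 24 h before treatment. Test compounds were added for 24 h (n = 3). NF-κB-driven SEAP was read by mixing supernatant 1:4 with Quanti-Blue, incubating 6 h at 37 °C and measuring absorbance at 620 nm, blanked against water-treated wells.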

The next test concerns Tlr4-/- C57BL/6 J mice. Nature of the test: DSS-induced colitis model in Tlr4-/- mice. The format is in vivo, mouse. Particulars: GM 10 mg/kg i.p. daily, 3% DSS. In outline:
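Male SPF C57BL/6J mice aged 7–8 weeks, WT or Tlr4-/- (bred in house), were age-, weight- and sex-matched. They drank 3% (w/v) DSS water for 7 days and were then euthanised. Test compound (10 mg/kg) or PBS (5 mL/kg) was given i.p. daily from 2 days before DSS until the end. Body weight was recorded daily.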

Each structure is given as a SMILES string.

NOD1, sequence (Q9Y239 whole entry): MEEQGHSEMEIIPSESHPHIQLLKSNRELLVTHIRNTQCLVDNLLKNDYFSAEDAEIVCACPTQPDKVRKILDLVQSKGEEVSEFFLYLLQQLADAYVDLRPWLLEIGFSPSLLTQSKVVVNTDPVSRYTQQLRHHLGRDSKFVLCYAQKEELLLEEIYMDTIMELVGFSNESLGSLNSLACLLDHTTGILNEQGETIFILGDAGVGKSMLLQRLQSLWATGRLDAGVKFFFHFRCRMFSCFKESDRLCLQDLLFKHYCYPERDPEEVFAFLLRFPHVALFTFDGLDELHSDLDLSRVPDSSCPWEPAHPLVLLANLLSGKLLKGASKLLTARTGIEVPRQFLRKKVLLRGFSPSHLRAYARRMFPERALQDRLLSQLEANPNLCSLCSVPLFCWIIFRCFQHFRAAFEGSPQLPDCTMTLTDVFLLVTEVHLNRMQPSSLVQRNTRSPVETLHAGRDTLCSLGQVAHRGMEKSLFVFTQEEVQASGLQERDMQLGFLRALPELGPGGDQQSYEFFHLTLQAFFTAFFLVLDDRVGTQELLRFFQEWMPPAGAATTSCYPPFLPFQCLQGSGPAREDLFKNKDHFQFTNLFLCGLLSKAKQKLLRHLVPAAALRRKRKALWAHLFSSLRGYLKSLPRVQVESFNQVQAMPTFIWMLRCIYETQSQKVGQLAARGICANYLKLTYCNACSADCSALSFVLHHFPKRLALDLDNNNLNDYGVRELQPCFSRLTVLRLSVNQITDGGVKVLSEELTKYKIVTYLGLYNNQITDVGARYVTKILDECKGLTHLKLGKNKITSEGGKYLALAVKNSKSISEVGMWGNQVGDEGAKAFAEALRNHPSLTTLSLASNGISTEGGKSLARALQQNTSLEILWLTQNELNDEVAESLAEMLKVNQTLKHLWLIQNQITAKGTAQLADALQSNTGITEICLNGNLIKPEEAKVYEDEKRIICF
mTLR4/mMD2 (Q339A / wt), sequence (Q9QUK6 26-835 Q339A): as the sequence (Q9QUK6 26-835) above, with Q314A counted along it
mTLR4/mMD2 (Q339A / wt), sequence (Q9JHF9 19-160): as the sequence (Q9JHF9 19-160 F126A) above, with A108F counted along it
mTLR4/mMD2 (wt / F119A), sequence (Q9QUK6 26-835): as the sequence (Q9QUK6 26-835) above
mTLR4/mMD2 (wt / F119A), sequence (Q9JHF9 19-160 F119A): as the sequence (Q9JHF9 19-160 F126A) above, with F101A, A108F counted along it

As to `CC(=O)N[C@H]1[C@H](O[C@H]2[C@H](O[C@H](C)C(=O)O)[C@@H](NC(C)=O)C(O)O[C@@H]2CO)O[C@H](CO)[C@@H](O)[C@@H]1O` (stereo partly drawn) [GM, N-acetylglucosamine-β−1,4-N-acetylmuramic acid], the “p65 and p38 phosphorylation in Tlr4-/- BMDMs” value in test [1] was “absence of p65 and p38 phosphorylation”. In the test on Tlr4-/- BMDMs, the “TNF-α and IL-6 production in Tlr4-/- BMDMs (in words)” value is “fails to elicit increased levels of TNF-α and IL-6”. The “Effect of mutation mMD-2_F126 on NF-κB activity (in words)” value on mTLR4/mMD2 (wt / F126A) was “abrogated NF-κB activation”. In addition, the “Effect of mutation mTLR4 Q339 on NF-κB activity (in words)” value on mTLR4/mMD2 (Q339A / wt) was “abolished GM-triggered NF-κB activity”. For the same molecule, the “Effect of mutation mTLR4_K263 on NF-κB activity (in words)” value on mTLR4/mMD2 (K263A / wt) is “abolished GM-triggered NF-κB activity”. For the same molecule, the “Immuno-stimulatory activity in THP-1 (in words)” value with THP-1 cells is “dose-dependent immuno-stimulatory activity”. Moreover, the “IRF signaling in RAW-Dual WT cells (in words)” value in [2] was “dose-dependent activation of both NF-κB and IRF signaling”. In addition, the “TNF-α induction in BMDMs after polymyxin B neutralization (in words)” value in the test with WT BMDMs [3] is given as “unaffected by polymyxin B neutralization”. At NOD1, the “NOD1 activation in HEK-Blue reporter cells (in words)” value is listed as “unable to activate NOD1/2”. At mTLR4/mMD2 (wt / F119A), the “Effect of mutation mMD-2_F119 on NF-κB activity (in words)” value is “did not significantly impair the activity of GM”. In the test on WT BMDMs [4], the “Cytokine and chemokine genes (Il12a/b, Il6, Il1a/b, Csf3, Ccl5, Cxcl1) by RNAseq, WT BMDMs” value is recorded as “significantly upregulated”. Moreover, in [5], the “Competition of mTLR4 binding to GM-1-resin by excess free ligand” value is given as “dose-dependent decrease in the amount of mTLR4 bound to GM-1-resin”. Also, the “NF-κB signaling in RAW-Dual Tlr4-/- cells (in words)” value in test [6] was “minimal activity”. Also, the “DSS-induced colitis in Tlr4-/- mice: weight loss and colonic shortening” value in the test on Tlr4-/- C57BL/6 J mice is “failed to prevent weight loss and colonic shortening”. For the same molecule, in the test on Tlr4-/- C57BL/6 J mice (RT-qPCR), the “Cytoprotective responses in colitis Tlr4-/- mice” value is given as “No upregulation of cytoprotective responses”.
